From ChEMBL document CHEMBL2396631, “(+)-Altholactone exhibits broad spectrum immune modulating activity by inhibiting the activation of pro-inflammatory cytokines in RAW 264.7 cell lines” (Bioorg Med Chem, 2013)
The source made the active and inactive calls. No cut-off for these calls is given here.

Legend:
RAW264.7 [1] = assay: Cytotoxicity against mouse RAW264.7 cells after 18 hrs by MTT assay; assay type: cell-based; conditions: RAW264.7, 18 h
How it was run: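 Murine macrophage RAW264.7 cells exposed to compound about 18 h, tested at 6.25–100 µM from DMSO stock. MTT added for 2 h, formazan dissolved in DMSO and read at 570 nm. IC50 given as mean ± SE, n = 3.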

[2] = Inhibition of LPS-induced NF-kappaB activation in mouse RAW264.7 cells after 18 hrs by luciferase assay; assay type: cell-based; conditions: RAW264.7, 18 h
How it was run: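 RAW264.7 cells stably carrying an NF-κB luciferase reporter plated at 5 × 10⁴ per well and allowed 24 h recovery. Then treated with compound plus LPS 100 ng/mL for 18 h. Lysates read after adding luciferase assay reagent. IC50 given as mean ± SE, n = 3.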

LNCaP = assay: Cytotoxicity against human LNCAP cells up to 100 uM after 20 hrs by MTT assay; assay type: cell-based
How it was run: (§1)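 Non-tumorigenic MCF-10A and tumorigenic MCF-7, MDA-MB-231, PC3 and LNCaP cells grown in 96-well plates in their own growth media. Treated with 6.25, 12.5, 25, 50 or 100 µM compound from DMSO stock for 20 h, then MTT added for 2 h. Formazan dissolved in DMSO and absorbance read at 570 nm.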

RAW264.7 [3] = assay: Inhibition of LPS-induced NF-kappaB activation in mouse RAW264.7 cells assessed as reduction of IkappaBalpha phosphorylation at 1.5 to 12 uM after 4 hrs by Western blot analysis; assay type: cell-based
How it was run: (§2)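 Near-confluent cells treated with rising compound concentrations (1.5–12.0 µM) plus LPS for 4 h at 37 °C. Lysed directly in SDS loading buffer, sonicated, heated, run on 4–15% gels, then transferred. Probed for phospho-IκBα, IκBα, iNOS and COX-2, with β-actin as the loading reference; HRP secondaries used.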

RAW264.7 [4] = assay: Antiinflammatory activity in mouse RAW264.7 cells assessed as reduction of LPS-induced COX2 mRNA expression by quantitative real-time PCR analysis; assay type: functional, cell-based
How it was run: (§3)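 Cells treated with compound (0.7–12.5 µM) plus LPS 100 ng/mL. Total RNA analysed by SYBR Green real-time qPCR, with each gene normalised to GAPDH. Mean ± SD of three independent experiments; one-way ANOVA, p < 0.05 taken as significant.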

RAW264.7 [5] = assay: Antiinflammatory activity in mouse RAW264.7 cells assessed as reduction of LPS-induced COX2 expression at 5 uM after 4 hrs by Western blot analysis; assay type: functional, cell-based; how it was run: as §2
PC-3 = assay: Cytotoxicity against human PC3 cells up to 100 uM after 20 hrs by MTT assay; assay type: cell-based; conditions: pc-3, 20 h; how it was run: as §1
RAW264.7 [6] = assay: Antiinflammatory activity in mouse RAW264.7 cells assessed as reduction of LPS-induced IL-1beta mRNA expression by quantitative real-time PCR analysis; assay type: functional, cell-based; how it was run: as §3
RAW264.7 [7] = assay: Antiinflammatory activity in mouse RAW264.7 cells assessed as reduction of LPS-induced iNOS expression at 5 uM after 4 hrs by Western blot analysis; assay type: functional, cell-based; how it was run: as §2
RAW264.7 [8] = assay: Antiinflammatory activity in mouse RAW264.7 cells assessed as reduction of LPS-induced G-CSF mRNA expression by quantitative real-time PCR analysis; assay type: functional, cell-based; how it was run: as §3
RAW264.7 [9] = assay: Antiinflammatory activity in mouse RAW264.7 cells assessed as reduction of LPS-induced iNOS mRNA expression by quantitative real-time PCR analysis; assay type: functional, cell-based; how it was run: as §3
MCF7 = assay: Cytotoxicity against human MCF7 cells up to 100 uM after 20 hrs by MTT assay; assay type: cell-based; conditions: mcf7, 20 h; how it was run: as §1
MCF-10A = assay: Cytotoxicity against human MCF10A cells up to 100 uM after 20 hrs by MTT assay; assay type: cell-based; how it was run: as §1
RAW264.7 [10] = assay: Antiinflammatory activity in mouse RAW264.7 cells assessed as reduction of LPS-induced IFN-beta mRNA expression by quantitative real-time PCR analysis; assay type: functional, cell-based; how it was run: as §3
RAW264.7 [11] = assay: Antiinflammatory activity in mouse RAW264.7 cells assessed as reduction of LPS-induced MCP1 mRNA expression by quantitative real-time PCR analysis; assay type: functional, cell-based; how it was run: as §3
RAW264.7 [12] = assay: Antiinflammatory activity in mouse RAW264.7 cells assessed as inhibition of LPS-induced nitric oxide production after 24 hrs by Griess assay; assay type: functional, cell-based; conditions: RAW264.7, 24 h
How it was run: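 Cells plated in RPMI1640, 24 h at 37 °C; medium changed, then compound plus E. coli 055:B5 LPS added. Supernatant mixed with Griess reagent (sulfanilamide/naphthylethylenediamine in H3PO4), 30 min at room temperature in the dark. IC50 given as mean ± SE, n = 3.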

RAW264.7 [13] = assay: Antiinflammatory activity in mouse RAW264.7 cells assessed as reduction of LPS-induced IP-10 mRNA expression by quantitative real-time PCR analysis; assay type: functional, cell-based; how it was run: as §3
RAW264.7 [14] = assay: Antiinflammatory activity in mouse RAW264.7 cells assessed as reduction of LPS-induced IL-6 mRNA expression by quantitative real-time PCR analysis; assay type: functional, cell-based; how it was run: as §3
MDA-MB-231 = assay: Cytotoxicity against human MDA-MB-231 cells up to 100 uM after 20 hrs by MTT assay; assay type: cell-based; conditions: mda-mb-231, 20 h; how it was run: as §1

IC50 [2] | IC50 (RAW264.7 [4]) | IC50 (RAW264.7 [6]) | IC50 (RAW264.7 [8]) | IC50 (RAW264.7 [9]) | IC50 (RAW264.7 [10]) | IC50 (RAW264.7 [11]) | IC50 (RAW264.7 [12]) | IC50 (RAW264.7 [13]) | IC50 (RAW264.7 [14]) | Structure (SMILES) | IC50 (RAW264.7 [1]) | Activity (LNCaP) | inhibition (RAW264.7 [3]) | inhibition (RAW264.7 [5]) | Activity (PC-3) | inhibition (RAW264.7 [7]) | Activity (MCF7) | Activity (MCF-10A) | Activity (MDA-MB-231)
34.3 µM |  |  |  |  |  |  |  |  |  | CC(=O)O[C@H]1[C@@H]2OC(=O)C=C[C@@H]2O[C@@H]1c1ccccc1 [(+)-3-O-ACETYLALTHOLACTONE] | 36.1 µM |  |  |  |  |  |  |  | 
27.4 µM |  |  |  |  |  |  |  |  |  | O=C1C=CC[C@H](/C=C/c2ccccc2)O1 [GONIOTHALAMIN] | 34.2 µM |  |  |  |  |  |  |  | 
6.7 µM | 3 µM | 3 µM | 4 µM | 2 µM | 0.8 µM | 4 µM | 0.8 µM | 5 µM | 0.9 µM | O=C1C=C[C@@H]2O[C@H](c3ccccc3)[C@@H](O)[C@@H]2O1 [ALTHOLACTONE] | 43.4 µM | Non-toxic | Active | Active | Non-toxic | Active | Non-toxic | Non-toxic | Non-toxic
